Assay results as given in ChEMBL document CHEMBL2407075, “Sulphonamido-quinoxalines: search for anticancer agent” (Eur J Med Chem, 2013).

Assays:
Format in all cases: functional
[1] = test system: T47D; assay: Growth inhibition of human T47D cells assessed as cell growth at 10^-4 M after 48 hrs by sulforhodamine B assay; details: read-out: Activity
[2] = test system: RXF 393; assay: Growth inhibition of human RXF393 cells assessed as cell growth at 10^-4 M after 48 hrs by sulforhodamine B assay; details: RXF 393, 48 h, read-out: Activity
[3] = test system: A498; assay: Growth inhibition of human A498 cells assessed as cell growth at 10^-4 M after 48 hrs by sulforhodamine B assay; details: A498, 48 h, read-out: Activity
In short: (§1)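 Five-dose NCI-60 run (0.01, 0.1, 1, 10 and 100 µM, as 10-fold dilutions from a DMSO stock made at 400× the top final level). Cells were grown in RPMI 1640 with 5% FBS and 2 mM glutamine and plated for 24 h. They were then exposed for 48 h at 37 °C and 5% CO2. TCA fixation was followed by SRB staining with A515 read-out. Percent growth was taken relative to time-zero and control plates.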

[4] = test system: NCI-H522; assay: Growth inhibition of human NCI-H522 cells assessed as cell growth at 10^-4 M after 48 hrs by sulforhodamine B assay; details: NCI-H522, 48 h, read-out: Activity
[5] = test system: T47D; assay: Growth inhibition of human T47D cells assessed as cell growth at 10^-5 M after 48 hrs by sulforhodamine B assay; details: read-out: Activity
[6] = test system: MDA-MB-231; assay: Growth inhibition of human MDA-MB-231 cells assessed as cell growth at 10^-5 M after 48 hrs by sulforhodamine B assay; details: MDA-MB-231, 48 h, read-out: Activity
[7] = test system: MCF7; assay: Growth inhibition of human MCF7 cells assessed as cell growth at 10^-5 M after 48 hrs by sulforhodamine B assay; details: MCF7, 48 h, read-out: Activity
[8] = test system: LOX IMVI; assay: Growth inhibition of human LOXIMVI cells assessed as cell growth at 10^-5 M after 48 hrs by sulforhodamine B assay; details: read-out: Activity
[9] = test system: SW-620; assay: Growth inhibition of human SW620 cells assessed as cell growth at 10^-5 M after 48 hrs by sulforhodamine B assay; details: SW-620, 48 h, read-out: Activity
[10] = test system: RPMI-8226; assay: Growth inhibition of human RPMI8226 cells assessed as cell growth at 10^-5 M after 48 hrs by sulforhodamine B assay; details: RPMI-8226, 48 h, read-out: Activity
[11] = test system: HL-60(TB); assay: Growth inhibition of human HL-60(TB) cells assessed as cell growth at 10^-5 M after 48 hrs by sulforhodamine B assay; details: HL-60, 48 h, read-out: Activity
In short: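 HL-60(TB) suspension cells were treated 48 h at 37 °C within the five-dose series (0.01–100 µM), fixed with 16% final TCA and SRB-stained, read at 515 nm. Percentage growth at each concentration = (Ti−Tz)/(C−Tz)×100, or (Ti−Tz)/Tz×100 when Ti<Tz, with time-zero (Tz) and untreated control (C) plates.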

[12] = test system: SN12C; assay: Growth inhibition of human SN12C cells assessed as cell growth at 10^-6 M after 48 hrs by sulforhodamine B assay; details: read-out: Activity
[13] = test system: SNB-19; assay: Growth inhibition of human SNB19 cells assessed as cell growth at 10^-6 M after 48 hrs by sulforhodamine B assay; details: SNB-19, 48 h, read-out: Activity
[14] = test system: PC-3; assay: Growth inhibition of human PC3 cells assessed as cell growth at 10^-7 M after 48 hrs by sulforhodamine B assay; details: PC-3, 48 h, read-out: Activity
[15] = test system: ACHN; assay: Growth inhibition of human ACHN cells assessed as cell growth at 10^-7 M after 48 hrs by sulforhodamine B assay; details: read-out: Activity; in short: as §1
[16] = test system: SNB-75; assay: Growth inhibition of human SNB75 cells assessed as cell growth at 10^-7 M after 48 hrs by sulforhodamine B assay; details: SNB-75, 48 h, read-out: Activity
[17] = test system: NCI-H460; assay: Growth inhibition of human NCI-H460 cells assessed as cell growth at 10^-7 M after 48 hrs by sulforhodamine B assay; details: NCI-H460, 48 h, read-out: Activity
[18] = test system: BT-549; assay: Growth inhibition of human BT549 cells assessed as cell growth at 10^-8 M after 48 hrs by sulforhodamine B assay; details: BT-549, 48 h, read-out: Activity; in short: as §1
[19] = test system: M14; assay: Growth inhibition of human M14 cells assessed as cell growth at 10^-8 M after 48 hrs by sulforhodamine B assay; details: M14, 48 h, read-out: Activity
[20] = test system: HT-29; assay: Growth inhibition of human HT-29 cells assessed as cell growth at 10^-8 M after 48 hrs by sulforhodamine B assay; details: HT-29, 48 h, read-out: Activity
In short: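 Five-dose screen at NCI. Cells in RPMI 1640 with 5% FBS and 2 mM L-glutamine, seeded at 5000–40,000 cells/well and grown 24 h at 37 °C, 5% CO2 before dosing, with time-zero plates TCA-fixed. Drug diluted from DMSO stock to 0.01, 0.1, 1, 10 and 100 µM final, 48 h. Cells fixed with cold TCA (10% final), stained with 0.4% SRB and read at 515 nm. Percent growth from Tz, control and test absorbances; GI50, TGI and LC50 from dose-response curves.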

[21] = test system: K562; assay: Growth inhibition of human K562 cells assessed as cell growth at 10^-8 M after 48 hrs by sulforhodamine B assay; details: K562, 48 h, read-out: Activity
[22] = test system: BT-549; assay: Growth inhibition of human BT549 cells after 48 hrs by sulforhodamine B assay; details: BT-549, 48 h; for CC50: read-out: LC50 (the source's name)
In short: (§2)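 Adherent cells in RPMI 1640 with 5% FBS and 2 mM L-glutamine were plated at 5000–40,000 cells/well and grown 24 h. Five concentrations (0.01–100 µM, DMSO stock) were added for 48 h at 37 °C. Cells were fixed with cold TCA (10% final) and stained with SRB, read at 515 nm. GI50 came from log concentration–growth curves against time-zero and control plates.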

[23] = test system: OVCAR-5; assay: Growth inhibition of human OVCAR5 cells after 48 hrs by sulforhodamine B assay; details: OVCAR-5, 48 h; for CC50: read-out: LC50 (the source's name); in short: as §2
[24] = test system: IGROV-1; assay: Growth inhibition of human IGROV1 cells after 48 hrs by sulforhodamine B assay; details: IGROV-1, 48 h; for CC50: read-out: LC50 (the source's name); in short: as §2
[25] = test system: A549; assay: Growth inhibition of human A549/ATCC cells after 48 hrs by sulforhodamine B assay; details: A549, 48 h; for CC50: read-out: LC50 (the source's name); in short: as §2
[26] = test system: RPMI-8226; assay: Growth inhibition of human RPMI8226 cells after 48 hrs by sulforhodamine B assay; details: RPMI-8226, 48 h; for CC50: read-out: LC50 (the source's name)
In short: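 Leukemia suspension cells in RPMI 1640 with 5% FBS and 2 mM L-glutamine were plated at 5000–40,000 cells/well and grown 24 h. Five concentrations (0.01–100 µM) were given for 48 h at 37 °C. Settled cells were fixed with 80% TCA (16% final) and SRB-stained, read at 515 nm. GI50 came from dose–response curves against time-zero and control plates.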

Row | Structure (SMILES) | growth at 100 µM [1] [%] | growth at 100 µM [2] [%] | growth at 100 µM [3] [%] | growth at 100 µM [4] [%] | growth at 10 µM [5] [%] | growth at 10 µM [6] [%] | growth at 10 µM [7] [%] | growth at 10 µM [8] [%] | growth at 10 µM [9] [%] | growth at 10 µM [10] [%] | growth at 10 µM [11] [%] | growth at 1 µM [12] [%] | growth at 1 µM [13] [%] | growth at 0.1 µM [14] [%] | growth at 0.1 µM [15] [%] | growth at 0.1 µM [16] [%] | growth at 0.1 µM [17] [%] | growth at 0.01 µM [18] [%] | growth at 0.01 µM [19] [%] | growth at 0.01 µM [20] [%] | other results
1 | O=S(=O)(Nc1ccc(Cl)cc1)c1ccc2nc(-c3ccccc3)c(-c3ccccc3)nc2c1 | 37 | 51 | 61 | 67 | -20 | -78 | -16 | 3 | 14 | -45 | -32 | 93 | 89 | 92 | 95 | 68 | 105 | 98 | 95 | 100 | growth at 0.01 µM [21]: 98%; CC50 [22]: > 100 µM; TGI [23]: > 100 µM; CC50 [23]: > 100 µM; TGI [24]: > 100 µM; CC50 [24]: > 100 µM; TGI [25]: > 100 µM; CC50 [25]: > 100 µM; GI50 [26]: 1.43 µM; CC50 [26]: > 100 µM
2 | O=S(=O)(Nc1ccccn1)c1ccc2nc(-c3ccccc3)c(-c3ccccc3)nc2c1 | -1 | 38 | 49 | 31 | -22 | -60 | -22 | -93 | 14 | -48 | -30 | 91 | 87 | 93 | 98 | 90 | 106 | 99 | 96 | 102 | growth at 0.01 µM [21]: 105%; GI50 [22]: 1.58 µM; CC50 [22]: > 100 µM; TGI [23]: > 100 µM; CC50 [23]: > 100 µM; TGI [24]: > 100 µM; CC50 [24]: > 100 µM; TGI [25]: > 100 µM; CC50 [25]: > 100 µM; GI50 [26]: 1.11 µM; CC50 [26]: > 100 µM
